Measured values pooled from the literature.
Each line is one published result; the experiments were not run side by side.
FGFR2: Fibroblast growth factor receptor 2 (FGFR2, Homo sapiens, UniProt P21802)
FGFR2 N549H: Fibroblast growth factor receptor 2 (FGFR2, Homo sapiens, UniProt P21802, N549H)

The inhibition of `CS(=O)(=O)Nc1cccc(-c2csc(NC(=O)CSc3nc4nccnc4c(=O)n3CCc3ccccc3)n2)c1` is reported as -2% (FGFR2; enzyme activity, inhibitor; 10 µM).
With `COc1cc2ncnc(Nc3ccc(Oc4ccccc4)cc3C)c2cc1OC` the inhibition was 8% (FGFR2; enzyme activity, inhibitor; 1 µM).
`CCN(CC)CCNC(=O)c1c(C)[nH]c(/C=C2\C(=O)Nc3ccc(F)cc32)c1C` has an inhibition of 95% (FGFR2 N549H; cell-free assay; 10 µM).
The inhibition of `O=C(CSc1nc2nccnc2c(=O)n1CCc1ccccc1)Nc1nccs1` is reported as 3% (FGFR2; enzyme activity, inhibitor; 10 µM).
The inhibition of `CN(C)C1CCN(CC#Cc2nn(C3CCCC3)c3nc(NCc4ccccc4)ncc23)C1` (stereo not drawn) is reported as 46% (FGFR2; enzyme activity, inhibitor, FRET; 10 µM).
`Cc1ccc(Nc2nccc(N(C)c3ccc4c(C)n(C)nc4c3)n2)cc1S(N)(=O)=O` has an inhibition of 96% (FGFR2 N549H; cell-free assay; 10 µM).
`COc1cc2ncnc(Nc3ccc(Oc4ccccc4)c(C)c3C)c2cc1OC` has an inhibition of 3% (FGFR2; enzyme activity, inhibitor; 1 µM).
`C=CC(=O)Nc1cc(Nc2nccc(Nc3cc(Cl)c(F)cc3C(C)(C)O)n2)c(OC)cc1N1CC[C@@H](N(C)C)C1` has an inhibition of 10% (FGFR2; enzyme activity, inhibitor; 1 µM).
`CC/C(=N\NC(=O)NCc1cccc(O)c1)c1ccc(O)c(C)c1O` gave an inhibition of 7.7% (FGFR2; enzyme activity, inhibitor; 0.1 µM).
`CNC(=O)c1cc2c(Oc3ccc(NC(=O)C4(C(=O)Nc5ccc(F)cc5)CC4)cc3)ccnc2cc1OC` gave an inhibition of 95% (FGFR2 N549H; enzyme activity, inhibitor, radiometric; 1 µM).
The inhibition of `CCCS(=O)(=O)Nc1ccc(F)c(C(=O)c2c[nH]c3ncc(-c4ccc(Cl)cc4)cc23)c1F` is reported as under 10% (FGFR2; enzyme activity, inhibitor; 1 µM).
With `CSc1nc(C)c(-c2ccnc(Nc3ccc(N4CCOCC4)cc3)c2)[nH]1` the inhibition was 44.9% (FGFR2; cell-free assay, inhibitor; 10 µM).
`CNc1cccc2cc(C(=O)Nc3ccc(C(=O)O)cc3)c(=O)[nH]c12` has an inhibition of 2.8% (FGFR2 N549H; enzyme activity, inhibitor; 10 µM).
For `CNC(=O)c1cc(Oc2ccc(NC(=O)Nc3ccc(Cl)c(C(F)(F)F)c3)cc2)ccn1`, the inhibition was 100% (FGFR2 N549H; cell-free assay; 10 µM).
`COc1cc2nccc(Oc3ccc(NC(=O)c4c5n(n(-c6ccc(F)cc6)c4=O)CCCC5)cc3)c2cc1OC` has an inhibition of 0% (FGFR2; enzyme activity, inhibitor; 0.1 µM).
